# Experimental data of several laboratories.
# Each line is one published result; the experiments were not run side by side. pEC50, pIC50: −log10 of the molar value.
SMILES,organism,test,test system,setting,measurement,value
COC(=O)c1cc(-c2cccc(NC(=S)Nc3ccc(OC)cc3)c2)on1,Acinetobacter baumannii,"microbial growth, broth dilution",BAA1605,,MIC,> 64 µg/mL
CC1SC2(CCCCC2)N(NC(=O)c2[nH]c3ccc(Cl)cc3c2-c2ccccc2)C1=O (stereo not shown),Enterovirus B,"viral replication, inhibitor","Vero, B4",,pEC50,< 4.00
COC(=O)c1cc(-c2cccc(NC(=O)Nc3cccc(F)c3)c2)on1,Acinetobacter baumannii,"microbial growth, broth dilution",BAA1605,,MIC,> 64 µg/mL
CC1CC(C)(C)CC2(C1)SCC(=O)N2NC(=O)c1[nH]c2ccc(Cl)cc2c1-c1ccccc1 (stereo not shown),Enterovirus B,"viral replication, inhibitor","Vero, B4",,pEC50,< 4.00
CC(C)(CO)C(=O)SCCOP(=O)(NCc1ccccc1)OC[C@H]1O[C@@H](n2cnc3c(=O)[nH]c(N)nc32)[C@](C)(O)[C@@H]1O (mixture of isomers),Hepatitis C virus,"viral replication, inhibitor","Huh-7, GETYPE1",replicon,EC90,0.9 µM
O=C(NN1C(=O)CSC12CCCCC2)c1[nH]c2ccc(Cl)cc2c1-c1ccccc1,Enterovirus B,"viral replication, inhibitor","Vero, B4",,pEC50,< 4.00
COC(=O)c1cc(-c2cccc(NC(=S)Nc3ccc(C)cc3)c2)on1,Acinetobacter baumannii,"microbial growth, broth dilution",BAA1605,,MIC,> 64 µg/mL
CC1SC2(CCC(c3ccccc3)CC2)N(NC(=O)c2[nH]c3ccc(Cl)cc3c2-c2ccccc2)C1=O (stereo not shown),Enterovirus B,"viral replication, inhibitor","Vero, B4",,pEC50,< 4.00
CC(C)S(=O)(=O)n1c(N)nc2ccc(/C(=N/O)c3ccccc3)cc21,Enterovirus B,"viral replication, inhibitor","Vero 76, B3",,pEC50,> 8.00
CC1(C)S[C@@H]2[C@H](NC(=O)[C@H](N)c3ccccc3)C(=O)N2[C@H]1C(=O)O,Acinetobacter baumannii,"microbial growth, broth dilution",ATCC19606,drug-resistant strain,MIC,64 µg/mL
COc1nc(N)nc2c1ncn2[C@@H]1O[C@H](COP(=O)(N[C@@H](C)C(=O)OCC(C)(C)C)Oc2cccc3ccccc23)[C@@H](O)[C@@]1(C)O (stereo partly shown),Hepatitis C virus,"viral replication, inhibitor",GETYPE2A,"96 h, replicon",EC90,0.0128 µM
C=C1CC[C@H](O)C/C1=C/C=C1\CCC[C@]2(C)[C@@H]([C@H](C)/C=C/[C@H](C)C(C)C)CC[C@@H]12,Hepatitis C virus,"viral replication, inhibitor, luciferase",GETYPE2A,"72 h, replicon",pEC50,4.85
CC1CCCC2(C1)SC(C)C(=O)N2NC(=O)c1[nH]c2ccc(Cl)cc2c1-c1ccccc1 (stereo not shown),Enterovirus B,"viral replication, inhibitor","Vero, B4",,pEC50,< 4.00
C=C[C@@H]1C[C@]1(NC(=O)[C@@H]1C[C@@H]2CN1C(=O)[C@H](C(C)(C)C)NC(=O)O[C@@H]1C[C@H]1CCCCCc1nc3ccc(OC)cc3nc1O2)C(=O)NS(=O)(=O)C1CC1,Hepatitis C virus,"viral replication, inhibitor, luciferase","Huh-7, GETYPE1B","96 h, replicon",pIC50,7.33
COC(=O)c1cc(-c2cccc(NC(=O)Nc3cc(Cl)ccc3Cl)c2)on1,Acinetobacter baumannii,"microbial growth, broth dilution",BAA1605,,MIC,> 64 µg/mL
CC1CCN(CCCN2/C(=C/c3cc[n+](C)c4ccccc34)Sc3ccccc32)CC1.[I-],Acinetobacter baumannii,"microbial growth, broth dilution",ATCC19606,drug-resistant strain,MIC,16 µg/mL
Cc1c(NN=C(C#N)C2=NC(=O)CS2)c(=O)n(-c2ccccc2)n1C,Acinetobacter baumannii,"microbial killing, broth dilution",,,MBC,0.25 µg/mL
C[n+]1c(/C=C/c2ccc(O)cc2)cc(/C=C2\Sc3ccccc3N2CCCN2CCOCC2)c2ccccc21.[I-],Acinetobacter baumannii,"microbial growth, broth dilution",ATCC19606,drug-resistant strain,MIC,> 64 µg/mL
COC(=O)c1cc(-c2cccc(NC(=O)Nc3cccc(Cl)c3Cl)c2)on1,Acinetobacter baumannii,"microbial growth, broth dilution",BAA1605,,MIC,> 64 µg/mL
C=C1/C(=C\C=C2/CCC[C@]3(C)[C@@H]([C@H](C)CCCC(C)(C)O)CC[C@@H]23)C[C@@H](O)C[C@@H]1O,Hepatitis C virus,"viral replication, inhibitor, luciferase",GETYPE2A,"5 days, replicon",pEC50,5.33
CCCC1CCC2(CC1)SCC(=O)N2NC(=O)c1[nH]c2ccc(Cl)cc2c1-c1ccccc1 (stereo not shown),Enterovirus B,"viral replication, inhibitor","Vero, B4",,pEC50,< 4.00
Cc1cc(/C=C2\Sc3ccccc3N2CCCN2CCCCC2)c2ccccc2[n+]1C.[I-],Acinetobacter baumannii,"microbial growth, broth dilution",ATCC19606,drug-resistant strain,MIC,64 µg/mL
COC(=O)c1cc(-c2cccc(NC(=O)Nc3ccc(Cl)cc3)c2)on1,Acinetobacter baumannii,"microbial growth, broth dilution",BAA1605,,MIC,> 64 µg/mL
C=C1CC[C@H](O)C/C1=C/C=C1\CCC[C@]2(C)[C@@H]([C@H](C)CCCC(C)C)CC[C@@H]12,Hepatitis C virus,"viral replication, inhibitor, luciferase","BM4-5, GETYPE1B","5 days, replicon",pEC50,5.42
O=C(Nc1cccc(-c2cc(C(=O)O)no2)c1)Nc1ccc(Cl)c(Cl)c1,Acinetobacter baumannii,"microbial growth, broth dilution",BAA1605,,MIC,> 64 µg/mL
O=C(NN1C(=O)CSC12CCC(c1ccccc1)CC2)c1[nH]c2ccc(Cl)cc2c1-c1ccccc1 (stereo not shown),Enterovirus B,"viral replication, inhibitor","Vero, B4",,pEC50,< 4.00
COC(=O)c1cc(-c2cccc(NC(=O)Nc3ccc(F)cc3)c2)on1,Acinetobacter baumannii,"microbial growth, broth dilution",BAA1605,,MIC,> 64 µg/mL
CC1CCC2(CC1)SCC(=O)N2NC(=O)c1[nH]c2ccc(Cl)cc2c1-c1ccccc1 (stereo not shown),Enterovirus B,"viral replication, inhibitor","Vero, B4",,pEC50,< 4.00
